Measurements: ChEMBL document CHEMBL1157717, “Design, synthesis and biological evaluation of 6-(benzyloxy)-4-methylquinolin-2(1H)-one derivatives as PDE3 inhibitors” (Bioorg Med Chem, 2010)

Columns and labels:
[1] = target: T1, cGMP-inhibited 3',5'-cyclic phosphodiesterase 3A (Homo sapiens, UniProt Q14432); experiment: Inhibition of human PDE3A by fluorescence microplate reader
Summary of the method: (§1)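 IMAP fluorescence-polarization PDE assay: 1 ng PDE3A or PDE3B, 100 nM FAM-cAMP in IMAP reaction buffer, 60 min at room temperature. Binding reagent (1:600) added for a further 60 min at room temperature. Read at ex 485/em 528 nm, in duplicate. % activity is normalised to the no-enzyme and maximum-FP values. IC50 comes from a sigmoidal fit over 0.01–100 μM.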

[2] = target: T2, cGMP-inhibited 3',5'-cyclic phosphodiesterase 3B (Homo sapiens, UniProt Q13370); experiment: Inhibition of human PDE3B by fluorescence microplate reader; summary of the method: as §1
Target sequence in this assay (Q13370 whole entry): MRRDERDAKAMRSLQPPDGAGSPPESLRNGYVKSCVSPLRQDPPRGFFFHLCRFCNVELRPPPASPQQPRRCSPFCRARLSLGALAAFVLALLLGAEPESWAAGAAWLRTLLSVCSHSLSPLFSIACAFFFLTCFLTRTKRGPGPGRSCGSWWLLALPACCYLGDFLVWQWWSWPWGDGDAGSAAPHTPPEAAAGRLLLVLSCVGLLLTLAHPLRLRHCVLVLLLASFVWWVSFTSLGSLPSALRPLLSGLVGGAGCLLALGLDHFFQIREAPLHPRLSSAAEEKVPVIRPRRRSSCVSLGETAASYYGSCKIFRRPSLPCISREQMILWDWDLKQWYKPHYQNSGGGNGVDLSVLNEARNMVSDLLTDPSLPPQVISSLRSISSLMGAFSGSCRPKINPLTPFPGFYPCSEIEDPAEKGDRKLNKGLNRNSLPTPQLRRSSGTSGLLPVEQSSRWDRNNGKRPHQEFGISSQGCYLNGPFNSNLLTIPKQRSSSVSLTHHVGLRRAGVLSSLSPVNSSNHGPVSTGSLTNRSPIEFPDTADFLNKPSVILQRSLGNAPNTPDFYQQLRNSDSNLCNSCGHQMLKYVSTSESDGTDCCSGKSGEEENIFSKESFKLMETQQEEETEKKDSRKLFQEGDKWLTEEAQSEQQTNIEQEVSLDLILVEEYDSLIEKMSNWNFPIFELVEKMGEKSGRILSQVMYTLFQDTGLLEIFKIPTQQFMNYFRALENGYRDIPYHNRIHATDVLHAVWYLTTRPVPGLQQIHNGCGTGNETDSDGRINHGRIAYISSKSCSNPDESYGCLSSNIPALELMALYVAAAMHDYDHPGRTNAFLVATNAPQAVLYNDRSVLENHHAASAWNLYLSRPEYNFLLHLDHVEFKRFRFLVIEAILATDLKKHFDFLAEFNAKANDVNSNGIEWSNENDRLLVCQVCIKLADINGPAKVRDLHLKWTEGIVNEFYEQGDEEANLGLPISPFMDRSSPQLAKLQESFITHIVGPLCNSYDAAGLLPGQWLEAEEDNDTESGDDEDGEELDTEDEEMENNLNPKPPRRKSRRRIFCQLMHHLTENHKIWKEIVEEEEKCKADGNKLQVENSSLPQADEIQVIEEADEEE

[3] = Positive inotropic activity in isolated reserpine-treated Wistar rat whole atrium assessed as contraction at 10 uM (Rvb=100+/-4%); type: functional, Cardiac atrium
Summary of the method: (§2)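 Male Wistar rats (250–350 g) received reserpine 5 mg/kg ip 24 h before thiopental anaesthesia. Whole atria were mounted in Krebs–Henseleit gassed with 95% O2/5% CO2, 35–37 °C, pH 7.35–7.45, under about 0.5 g resting tension with 40–50 min equilibration. Only tyramine (1.5 μM)-unresponsive preparations were used. Compounds were added cumulatively (1–100 μM), with isometric force and rate recorded. Values are mean ± SEM, six atria.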

[4] = Positive inotropic activity in isolated reserpine-treated Wistar rat whole atrium assessed as heart rate at 100 uM (Rvb=100+/-3%); type: functional, Cardiac atrium; summary of the method: as §2
[5] = Positive inotropic activity in isolated reserpine-treated Wistar rat whole atrium assessed as contraction at 1 uM (Rvb=100+/-4%); type: functional, Cardiac atrium; summary of the method: as §2
[6] = Positive inotropic activity in isolated reserpine-treated Wistar rat whole atrium assessed as heart rate at 1 uM (Rvb=100+/-3%); type: functional, Cardiac atrium; summary of the method: as §2
[7] = Positive inotropic activity in isolated reserpine-treated Wistar rat whole atrium assessed as heart rate at 10 uM (Rvb=100+/-3%); type: functional, Cardiac atrium; summary of the method: as §2
[8] = Positive inotropic activity in isolated reserpine-treated Wistar rat whole atrium assessed as contraction at 100 uM (Rvb=100+/-4%); type: functional, Cardiac atrium; summary of the method: as §2
[9] = Positive inotropic activity in isolated reserpine-treated Wistar rat whole atrium assessed as heart rate at 10 uM (Rvb=100+/-2%); type: functional, Cardiac atrium; summary of the method: as §2
[10] = Positive inotropic activity in isolated reserpine-treated Wistar rat whole atrium assessed as heart rate at 100 uM (Rvb=100+/-2%); type: functional, Cardiac atrium; summary of the method: as §2
[11] = Positive inotropic activity in isolated reserpine-treated Wistar rat whole atrium assessed as contraction at 10 uM (Rvb=100+/-3%); type: functional, Cardiac atrium; summary of the method: as §2
[12] = Positive inotropic activity in isolated reserpine-treated Wistar rat whole atrium assessed as contraction at 1 uM (Rvb=100+/-3%); type: functional, Cardiac atrium; summary of the method: as §2
[13] = target: T2, cGMP-inhibited 3',5'-cyclic phosphodiesterase 3B; experiment: Ratio of IC50 for vesnarinone to IC50 for drug against human PDE3B by fluorescence microplate reader
Target sequence in this assay (Q13370 whole entry, looked up): as the sequence (Q13370 whole entry) above

[14] = Positive inotropic activity in isolated reserpine-treated Wistar rat whole atrium assessed as contraction at 100 uM (Rvb=100+/-3%); type: functional, Cardiac atrium; summary of the method: as §2
[15] = target: T1, cGMP-inhibited 3',5'-cyclic phosphodiesterase 3A; experiment: Ratio of IC50 for vesnarinone to IC50 for drug against human PDE3A by fluorescence microplate reader
[16] = target: T2, cGMP-inhibited 3',5'-cyclic phosphodiesterase 3B; experiment: Ratio of IC50 for vesnarinone to IC50 for drug against human PDE3B by fluorescence microplate reader
Target sequence in this assay (Q13370 whole entry, looked up): as the sequence (Q13370 whole entry) above

[17] = target: T1, cGMP-inhibited 3',5'-cyclic phosphodiesterase 3A; experiment: Ratio of IC50 for vesnarinone to IC50 for drug against human PDE3A by fluorescence microplate reader

T1 sequence (Q14432 whole entry): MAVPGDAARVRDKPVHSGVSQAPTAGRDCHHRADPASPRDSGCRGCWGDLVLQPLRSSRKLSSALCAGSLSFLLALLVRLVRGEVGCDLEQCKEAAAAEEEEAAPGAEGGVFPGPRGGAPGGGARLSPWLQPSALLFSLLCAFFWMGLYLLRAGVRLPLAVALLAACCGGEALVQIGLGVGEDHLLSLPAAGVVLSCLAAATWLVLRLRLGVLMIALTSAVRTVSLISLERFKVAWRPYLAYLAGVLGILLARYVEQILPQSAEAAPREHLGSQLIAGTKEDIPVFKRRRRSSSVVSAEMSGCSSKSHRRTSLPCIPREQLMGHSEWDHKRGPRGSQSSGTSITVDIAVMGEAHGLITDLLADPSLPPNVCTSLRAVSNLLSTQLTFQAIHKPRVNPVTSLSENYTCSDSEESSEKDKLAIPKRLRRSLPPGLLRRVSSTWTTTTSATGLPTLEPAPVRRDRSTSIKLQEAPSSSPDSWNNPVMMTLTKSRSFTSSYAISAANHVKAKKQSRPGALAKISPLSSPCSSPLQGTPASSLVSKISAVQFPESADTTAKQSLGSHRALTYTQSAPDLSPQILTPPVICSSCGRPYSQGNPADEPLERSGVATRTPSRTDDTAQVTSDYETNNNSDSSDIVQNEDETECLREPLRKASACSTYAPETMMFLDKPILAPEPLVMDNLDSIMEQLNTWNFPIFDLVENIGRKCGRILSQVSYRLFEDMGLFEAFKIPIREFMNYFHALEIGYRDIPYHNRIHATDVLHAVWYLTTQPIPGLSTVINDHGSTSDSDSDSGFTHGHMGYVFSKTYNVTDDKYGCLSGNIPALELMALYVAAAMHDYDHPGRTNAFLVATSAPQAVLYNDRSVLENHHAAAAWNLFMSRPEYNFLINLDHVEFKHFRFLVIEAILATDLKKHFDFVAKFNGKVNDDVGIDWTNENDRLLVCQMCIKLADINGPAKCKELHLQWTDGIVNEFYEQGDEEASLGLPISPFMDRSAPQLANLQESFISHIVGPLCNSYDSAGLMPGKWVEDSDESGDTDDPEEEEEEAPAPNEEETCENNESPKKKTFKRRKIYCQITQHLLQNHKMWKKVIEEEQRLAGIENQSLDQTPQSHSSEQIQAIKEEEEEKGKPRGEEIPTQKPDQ

Row | Structure (SMILES) | IC50 [1] [µM] | IC50 [2] [µM] | further results
1 | Cc1cc(=O)[nH]c2ccc(OCc3cccc(C(=O)N4CCN(CCO)CC4)c3)cc12 | 1.65 | 2.8 | –
2 | Cc1cc(=O)[nH]c2ccc(OCc3cccc(C(=O)N4CCOCC4)c3)cc12 | 1.34 | 1.54 | –
3 | Cc1cc(=O)[nH]c2ccc(OCc3cccc(C(=O)N4CCC(C(=O)O)CC4)c3)cc12 | 0.84 | 1.28 | –
4 | Cc1cc(=O)[nH]c2ccc(OCc3cccc(C(=O)N4CCC(O)CC4)c3)cc12 | 1.35 | 0.91 | –
5 | COc1ccc(C(=O)N2CCN(c3ccc4c(c3)CCC(=O)N4)CC2)cc1OC [VESNARINONE] | 10.7 | 13.2 | Activity [3]: 121%; Activity [4]: 114%; Activity [5]: 102%; Activity [6]: 103%; Activity [7]: 109%; Activity [8]: 141%
6 | CCN1CCN(C(=O)c2cccc(COc3ccc4[nH]c(=O)cc(C)c4c3)c2)CC1 | 1.44 | 1.93 | Activity [9]: 108%; Activity [10]: 116%; Activity [11]: 123%; Activity [12]: 101%; Ratio IC50 [13]: 8; Activity [14]: 146%; Ratio IC50 [15]: 25
7 | Cc1cc(=O)[nH]c2ccc(OCc3cccc(C(=O)N4CCC(C)CC4)c3)cc12 | 0.43 | 1.61 | –
8 | Cc1cc(=O)[nH]c2ccc(OCc3cccc(C(=O)N4CCC(=O)CC4)c3)cc12 | 1.26 | 1.14 | –
9 | Cc1cc(=O)[nH]c2ccc(OCc3cccc(C(=O)N4CCCCC4)c3)cc12 | 0.66 | 1.73 | –
10 | Cc1cc(=O)[nH]c2ccc(OCc3cccc(C(=O)N4CCN(C)CC4)c3)cc12 | 1.76 | 3.51 | Ratio IC50 [16]: 4; Ratio IC50 [17]: 6
11 | Cc1cc(=O)[nH]c2ccc(OCc3cccc(C(=O)N4CCCC4)c3)cc12 | 0.64 | 1.2 | –
